Data as given in PMC2756606 (Organic letters, 2009).
Where two headings read alike, the source gives them in different places.

Key:
[1] = test system: HCT116/δOR and parental HCT116 tumors in SCID mice; assay type: in vivo, mouse; conditions: 10 μg i.v. (tail vein), 15 min post-injection, not shown
[2] = biological target: δOR (δ-opioid receptor) in HCT116 colon carcinoma cells engineered to express the δOR (Homo sapiens, UniProt P41143); assay: competitive binding assay, time-resolved fluorescence; conditions: TRF competitive binding; HCT116 cells expressing δOR
Summary of the method: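 Purified test compounds were run in a competition format on whole HCT116 colon carcinoma cells engineered to express δOR. Ki was derived from a fitted competition curve, with R2 reported for the fit.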

[3] = test system: mouse-isolated vas deferens, δ-opioid receptor (antagonism of δ-agonist DPDPE); assay: mouse-isolated vas deferens; assay type: biochemical; conditions: MVD assay against δ-agonist DPDPE; n=8
[4] = biological target: δ-opioid receptor; conditions: cited from earlier work

CC[N+]1=C(C=CC=CC=C2N(CCCCCC(=O)NCCN3C(=O)CC(SCCC(=O)NCCCC[C@H](NC(=O)[C@@H]4Cc5ccccc5CN4C(=O)[C@@H](N)Cc4c(C)cc(O)cc4C)C(=O)O)C3=O)c3ccc(S(=O)(=O)O)cc3C2(C)C)C(C)(C)c2cc(S(=O)(=O)[O-])ccc21 (some centres unmarked) [Ligand 1]
systemic distribution, fluorescence intensity maps [1]: systemic presence of the compound with high intensity throughout the animal
affinity of labeled ligand compared with unlabeled counterpart (ligand 6) [2]: equipotent to its unlabeled counterpart
inhibitory potency, Ke [3]: 0.037 ± 0.009 nM

Dmt-Tic-Lys-NH2
Ki ([4]; reported radioligand binding assays, compared with TRF results): 0.71 nM

H-Dmt-Tic-Lys(Ac)-OH
Ki ([4]; δ-receptor affinity in radioligand binding assays): 0.047 nM
